Data on six compounds can be found in article PMC3248997 (Bioorganic & medicinal chemistry, 2011).

Where two headings read alike, the source gives them in different places.

As a reminder, the bioavailability is dose-corrected exposure relative to a reference, in per cent.

For data set [1] the following is noted: in vivo.
For data set [2], the system named is COX activity (PGE2 and 6-keto-PGF1α formation) in brain homogenates. The data set is described as follows: Inhibition of COX activity in tissue extract. The format is biochemical, C57BL/6 mice. Summed up:
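C57BL/6 mouse brain homogenate prepared on ice in 50 mM Tris pH 7.4 with 1 mM phenol and protease inhibitors. 20 µg homogenate preincubated with test compound or vehicle. 150 µM arachidonic acid added at 37°C. Stopped after 5 min by acidifying to pH 2.5 with formic acid and chilling. Prostanoids extracted with ethyl acetate/hexane (7:1). PGE2 and 6-keto-PGF1α quantified by GC-MS/MS.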

In data set [3] the test system is COX-2 in murine macrophages. The note with it: unclear which pyrazolone(s) were added; cited from earlier work.
For data set [4] the following is noted: cited from earlier work.
Data set [5] has as its system COX-2 in primary human leukocytes. The note with it: unclear which pyrazolone(s) were added; cited from earlier work.
Data set [6] concerns PGE2 formation in brain tissue from COX-1−/− mice. The format is biochemical. The note with it: 0.8 µM; brain tissue from LPS stimulated COX-1−/− mice.
The conditions of data set [7]: intracerebroventricular injection of 10 nmol; cited from earlier work.
The conditions of data set [8]: cited from earlier work. The source holds these as a separate data set.

Turning to `CCCCC/C=C\C/C=C\C/C=C\C/C=C\CCCC(=O)Nc1c(C)n(C)n(-c2ccccc2)c1=O` [compound 6, (5Z,8Z,11Z,14Z)-Icosa-5,8,11,14-tetraenoic acid (1,5-dimethyl-3-oxo-2-phenyl-2,3-dihydro-1H-pyrazol-4-yl)-amide], in data set [1] (C57BL/6, mouse), the “amount in mouse brain cell homogenates” value is 39 pg/sample. Moreover, the “formation in brain of FAAH−/− mice as compared to wild type mice” value in data set [1] (FAAH−/− knockout compared with wild type (C57BL/6), mouse, 5 days) is given as “about 6%”. For the same compound, in data set [2] (brain homogenates, concentration range 100 nM to 100 µM), the “effect on PGE2 formation” value was “no effect”.

Consider `Cc1c(N(C)CS(=O)(=O)[O-])c(=O)n(-c2ccccc2)n1C.[Na+]` [compound 1, sodium N-(2,3-dimethyl-5-oxo-1-phenyl-3-pyrazolin-4-yl)-N-methylaminomethanesulphonate], for which the “activity against COX-2” value in data set [3] was “approximately 12 µg ml^−1”; in data set [5], roughly 21 µg/mL. Further, the “time detectable in the serum” value in data set [4] (following intravenous administration) is on record as “about 15 min”. For the same compound, the “detectability in the serum after oral intake” value in data set [4] (oral intake) is listed as “not detectable”.

For the compound `CCCCC/C=C\C/C=C\C/C=C\C/C=C\CCCC(=O)N(C)c1c(C)n(C)n(-c2ccccc2)c1=O` [compound 5, (5Z,8Z,11Z,14Z)-Icosa-5,8,11,14-tetraenoic acid (1,5-dimethyl-3-oxo-2-phenyl-2,3-dihydro-1H-pyrazol-4-yl)-methyl-amide], in data set [6], the “formation of PGE2” value is on record as “did not observe any formation of PGE2”. For the same compound, the “lowering of IC50 by the FAAH inhibitor URB532” value in data set [2] (inhibition of PGE2 formation in mouse brain homogenates) is recorded as “more than 200 fold”. Moreover, the “formation in brain of FAAH−/− mice as compared to wild type mice” value (dipyrone for 5 days) was “less than 2%”. Further, the “amount in mouse brain cell homogenates” value (representative chromatogram, Figure 9 B) is 2.4 pg/sample.

With `CCCCC/C=C\C/C=C\C/C=C\C/C=C\CCCC(=O)Nc1ccc(O)cc1` [AM404, N-arachidonoylaminophenol], the antinociception entry in [7] is listed as “Antinociception was observed”.

With `CNc1c(C)n(C)n(-c2ccccc2)c1=O` [compound 2, 4-methylaminoantipyrine], the “concentration in the cerebrospinal fluid” value in [8] is 5000 to 30000 ng/mL. For the same compound, the bioavailability in data set [4] (after oral administration of dipyrone) is 85%. Further, the “average elimination half-life (t1/2)” value in data set [4] was 2.6 to 3.5 h. Further, in data set [4] (time to maximal systemic concentrations), the tmax was 1.2 to 2.0 h.

With `Cc1c(N)c(=O)n(-c2ccccc2)n1C` [compound 3, 4-aminoantipyrine], in data set [8], the “concentration in the cerebrospinal fluid” value was 1000 to 7000 ng/mL.
